According to ChEMBL document CHEMBL1150301, “Structure-activity relationship studies on N'-aryl carbohydrazide P2X7 antagonists” (J Med Chem, 2008):

Columns and labels:
P2X purinoceptor 7 [1] = target: T1, P2X purinoceptor 7 (Homo sapiens, UniProt Q99572); experiment: Antagonist activity at human recombinant P2X7 receptor expressed in human 1321N1 cells assessed as benzoyl-ATP-induced calcium flux by FLIPR assay; type: functional, cell-based
T1 sequence (Q99572 whole entry): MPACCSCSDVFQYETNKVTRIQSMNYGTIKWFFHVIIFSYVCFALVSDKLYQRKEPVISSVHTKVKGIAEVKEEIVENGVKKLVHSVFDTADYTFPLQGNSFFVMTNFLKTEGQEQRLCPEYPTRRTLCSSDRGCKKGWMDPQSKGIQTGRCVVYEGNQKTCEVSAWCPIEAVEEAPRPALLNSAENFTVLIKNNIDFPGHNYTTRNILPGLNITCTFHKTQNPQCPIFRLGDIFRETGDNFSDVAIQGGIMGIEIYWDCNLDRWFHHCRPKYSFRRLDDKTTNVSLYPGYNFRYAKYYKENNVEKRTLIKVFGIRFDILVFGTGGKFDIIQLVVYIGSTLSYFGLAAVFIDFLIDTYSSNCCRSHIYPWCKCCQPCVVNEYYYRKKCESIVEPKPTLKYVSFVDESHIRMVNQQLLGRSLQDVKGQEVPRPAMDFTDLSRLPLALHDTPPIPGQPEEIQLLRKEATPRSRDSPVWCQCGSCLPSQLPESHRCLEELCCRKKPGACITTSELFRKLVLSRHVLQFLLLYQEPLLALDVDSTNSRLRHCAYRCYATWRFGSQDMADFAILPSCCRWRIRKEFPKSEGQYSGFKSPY
Outline: (§1)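 The human or rat P2X7 was stably transfected into 1321N1 astrocytoma cells, which lack endogenous P2X function. Cells were loaded with Fluo-4 and given a 5 min antagonist pretreatment before BzATP challenge. Ca2+ flux was read on FLIPR. Results are pIC50 ± SEM, n = 2, or ≥3 where marked.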

P2X purinoceptor 7 [2] = target: T2, P2X purinoceptor 7 (Rattus norvegicus, UniProt Q64663); experiment: Antagonist activity at rat recombinant P2X7 receptor expressed in human 1321N1 cells assessed as benzoyl-ATP-induced calcium flux by FLIPR assay; type: functional, cell-based; outline: as §1
T2 sequence (Q64663 whole entry): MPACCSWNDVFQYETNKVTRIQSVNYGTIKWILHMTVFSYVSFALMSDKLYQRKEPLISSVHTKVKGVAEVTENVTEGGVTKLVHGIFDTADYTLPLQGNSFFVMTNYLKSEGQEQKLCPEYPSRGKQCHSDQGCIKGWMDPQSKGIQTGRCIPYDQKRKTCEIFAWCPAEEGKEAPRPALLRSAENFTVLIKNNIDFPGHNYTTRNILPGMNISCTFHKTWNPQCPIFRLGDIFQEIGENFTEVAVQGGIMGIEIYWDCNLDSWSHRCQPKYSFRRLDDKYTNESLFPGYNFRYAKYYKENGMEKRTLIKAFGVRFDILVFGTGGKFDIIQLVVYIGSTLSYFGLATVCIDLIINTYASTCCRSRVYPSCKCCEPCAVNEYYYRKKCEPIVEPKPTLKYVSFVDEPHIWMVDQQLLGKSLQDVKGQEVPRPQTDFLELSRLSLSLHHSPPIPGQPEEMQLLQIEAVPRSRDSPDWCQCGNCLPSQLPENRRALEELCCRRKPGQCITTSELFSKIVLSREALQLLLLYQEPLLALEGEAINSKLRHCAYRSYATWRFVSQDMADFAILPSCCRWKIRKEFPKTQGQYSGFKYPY

P2X purinoceptor 7 [3] = target: T1, P2X purinoceptor 7; experiment: Antagonist activity at human recombinant P2X7 receptor expressed in differentiated human THP1 cells assessed as inhibition of benzoyl-ATP-induced IL1-beta release by ELISA; type: functional, cell-based, THP-1
Outline: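 THP-1 cells were differentiated with LPS and IFNγ. Compound was present while cells were stimulated with BzATP for 30 min. Released IL-1β was quantified by ELISA kit. Results are given as pIC50.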

Rattus norvegicus [4] = experiment: Reversal of neuropathic pain in ip dosed L5/L6 spinal nerve tight ligation rat model assessed as paw withdrawal threshold; type: functional
Outline: (§2)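 L5/L6 spinal nerve tight ligation was done 7–14 days before testing. Mechanical allodynia was measured with von Frey filaments before dosing, and rats with threshold <5 g were kept. Rats were retested 30 min after ip dosing at 30–300 µmol/kg. Reversal on the ipsilateral side was expressed relative to the contralateral side, and ED50 was derived.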

[5] = Volume of distribution at terminal phase in rat at 5 umol/kg, iv; type: ADME, organism-based; conditions: in vivo, read-out: Vbeta
Outline: (§3)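 Rats were dosed iv or ip at 5 µmol/kg in 10% DMSO/90% PEG. Plasma PK parameters were derived: Vβ, Clp, Cmax, Tmax, AUC, t1/2 and F.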

Rattus norvegicus [6] = experiment: Cmax in rat at 5 umol/kg, ip; type: ADME, organism-based; set-up: dose 5 umol/kg, route intraperitoneal; conditions: in vivo; outline: as §3
Rattus norvegicus [7] = experiment: Tmax in rat at 5 umol/kg, ip; type: ADME, organism-based; conditions: in vivo; outline: as §3
Rattus norvegicus [8] = experiment: AUC in rat at 5 umol/kg, iv; type: ADME, organism-based, Plasma; conditions: in vivo; outline: as §3
Rattus norvegicus [9] = experiment: AUC in rat at 5 umol/kg, ip; type: ADME, organism-based, Plasma; conditions: in vivo; outline: as §3
[10] = Half life in rat at 5 umol/kg, iv; type: ADME, organism-based; conditions: in vivo; outline: as §3
Rattus norvegicus [11] = experiment: Half life in rat at 5 umol/kg, ip; type: ADME, organism-based; conditions: in vivo; outline: as §3
[12] = Bioavailability in rat at 5 umol/kg, ip; type: ADME, organism-based; conditions: in vivo; outline: as §3
Rattus norvegicus [13] = experiment: Reversal of neuropathic pain in L5/L6 spinal nerve tight ligation rat model assessed as paw withdrawal threshold at 30 to 300 umol/kg, ip relative to contralateral paw; type: functional; outline: as §2

SMILES | IC50 (P2X purinoceptor 7 [1]) | IC50 (P2X purinoceptor 7 [2]) | further results
COc1ccc(C2(C(=O)NNc3cccc4ncccc34)CCCCC2)cc1 | 52.5 nM | 51.3 nM | –
O=C(NNc1cccc2ncccc12)C1(c2ccccc2F)CCCCC1 | 191 nM | 324 nM | –
CC1CCC(C)(C(=O)NNc2cccc3ncccc23)C1(C)C (stereo not drawn) | 27.5 nM | 123 nM | –
O=C(NNc1cccc2ncccc12)C1(c2ccc(F)cc2)CCCCC1 | 70.8 nM | 174 nM | –
Cc1ccccc1NNC(=O)C1CCCCC1 | 174 nM | 245 nM | –
Cc1ccccc1NNC(=O)CCC(C)C | 148 nM | 339 nM | –
CC1(C)C2CCC1(C(=O)NNc1cccc3ncccc13)C(=O)C2 (stereo not drawn) | 1380 nM | 1510 nM | –
Cc1ccccc1NNC(=O)C1CCCCCC1 | 33.9 nM | 49 nM | –
CC1(C)C(C(=O)NNc2cccc3ncccc23)C1(C)C | 200 nM | 155 nM | –
Cc1ccccc1NNC(=O)C1(c2ccccc2)CCCC1 | 132 nM | 151 nM | –
Cc1ccccc1NNC(=O)CC1CCCCC1 | 38.9 nM | 151 nM | –
Cc1ccccc1NNC(=O)C1(C)CCCCC1 | 70.8 nM | 148 nM | –
CCCCCCC(=O)NNc1ccccc1C | 407 nM | 195 nM | –
O=C(NNc1cccc2ncccc12)C1(c2cccc(F)c2)CCCCC1 | 141 nM | 257 nM | –

The next lines start with results.

IC50 (P2X purinoceptor 7 [1]) | IC50 (P2X purinoceptor 7 [2]) | SMILES | further results
33.9 nM | 151 nM | O=C(NNc1cccc2cnccc12)C12CC3CC(CC(C3)C1)C2 | –
34.7 nM | 51.3 nM | O=C(NNc1cccc(Cl)c1Cl)C12CC3CC(CC(C3)C1)C2 | –
51.3 nM | 174 nM | O=C(NNc1cccc2nc(Cl)ccc12)C12CC3CC(CC(C3)C1)C2 | –
110 nM | 275 nM | O=C(NNc1ccccc1)C12CC3CC(CC(C3)C1)C2 | –
27.5 nM | 52.5 nM | O=C(NNc1cccc2ncccc12)C12CC3CC(CC1C3)C2 | IC50 (P2X purinoceptor 7 [3]): 158 nM
18.6 nM | 31.6 nM | CC1(C(=O)NNc2cccc3ncccc23)CC2C=CC1C2 (stereo not drawn) | –
372 nM | – | O=C(NNc1ccc(Cl)cc1Cl)C12CC3CC(CC(C3)C1)C2 | pIC50 (P2X purinoceptor 7 [2]; 1321-n1): > 5
11.7 nM | 28.2 nM | Cc1ccccc1NNC(=O)C12CC3CC(CC(C3)C1)C2 | –
22.9 nM | 145 nM | CCC12CC3CC(C1)CC(C(=O)NNc1cccc4ncccc14)(C3)C2 | –
11.5 nM | 33.9 nM | O=C(NNc1ccccc1Cl)C12CC3CC(CC(C3)C1)C2 | –
10.2 nM | 44.7 nM | O=C(NNc1cccc2ncccc12)C12CC3CC(CC(C3)C1)C2 | IC50 (P2X purinoceptor 7 [3]): 5.01 nM; ED50 (Rattus norvegicus [4]): 92 µmol/kg; Vd [5]: 0.9 L/kg; Cmax (Rattus norvegicus [6]): 440 ng/mL; Tmax (Rattus norvegicus [7]): 30 min; AUC (Rattus norvegicus [8]): 940 ng·h/mL; AUC (Rattus norvegicus [9]): 390 ng·h/mL; half-life [10]: 24 min; t1/2 (Rattus norvegicus [11]): 36 min; bioavailability [12]: 42%; Activity (Rattus norvegicus [13]): 68%
10.2 nM | 35.5 nM | O=C(NNc1cccc2ncccc12)C12CC3CC(CC(Cl)(C3)C1)C2 | IC50 (P2X purinoceptor 7 [3]): < 1 nM
977 nM | 2450 nM | COc1ccc(NNC(=O)C23CC4CC(CC(C4)C2)C3)cc1 | –
282 nM | 1070 nM | O=C(NNc1ccc(F)cc1)C12CC3CC(CC(C3)C1)C2 | –
219 nM | 427 nM | O=C(NNc1ccccn1)C12CC3CC(CC(C3)C1)C2 | –
324 nM | 468 nM | O=C(NNc1cccc(F)c1)C12CC3CC(CC(C3)C1)C2 | –
57.5 nM | 135 nM | Cc1ccc(C)c(NNC(=O)C23CC4CC(CC(C4)C2)C3)c1 | –
57.5 nM | 603 nM | O=C(CC12CC3CC(CC(C3)C1)C2)NNc1cccc2ncccc12 | –
832 nM | 977 nM | O=C(NNc1cccnc1)C12CC3CC(CC(C3)C1)C2 | –
275 nM | 2240 nM | O=C(NNc1cccc2ncccc12)C12CC3CC(CC(O)(C3)C1)C2 | –
39.8 nM | 204 nM | O=C(NNc1ccccc1F)C12CC3CC(CC(C3)C1)C2 | –
